Experimental findings from ChEMBL document CHEMBL1152610, “3- and 6-Substituted 2-amino-4,5,6,7-tetrahydrothieno[2,3-c]pyridines as A1 adenosine receptor allosteric modulators and antagonists” (Bioorg Med Chem, 2009) are described below.

Activity calls are given as the source filed them. The calls are words filed in the database; no cut-off is given here. Some results are limits rather than exact numbers.

For assay [1], the target named is T1, Adenosine receptor A1 (Homo sapiens) (UniProt P30542).
T1 sequence (whole entry): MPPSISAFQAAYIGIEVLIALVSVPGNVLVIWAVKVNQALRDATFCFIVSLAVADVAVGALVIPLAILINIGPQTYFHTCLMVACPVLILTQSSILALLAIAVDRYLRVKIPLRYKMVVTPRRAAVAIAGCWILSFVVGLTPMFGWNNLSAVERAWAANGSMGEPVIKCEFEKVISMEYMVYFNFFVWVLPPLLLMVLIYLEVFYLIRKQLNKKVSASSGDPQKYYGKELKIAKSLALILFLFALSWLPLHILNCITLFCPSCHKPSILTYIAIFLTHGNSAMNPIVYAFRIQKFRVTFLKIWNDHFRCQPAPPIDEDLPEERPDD
Briefly: Agonist activity at human adenosine A1 receptor expressed in CHOk1 cells assessed as potentiation of R-PIA-induced ERK1/2 phosphorylation at 10 uM. It is filed as functional, cell-based. The method in brief:
(§1)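 FlpIn-CHO cells stably expressing human A1AR were seeded at 50,000/well and kept in serum-free DMEM/20 mM HEPES for at least 4 h. They were pretreated for 30 min with 1 U/mL adenosine deaminase, then for 30 min at 37 °C with compound at 3 or 10 μM.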

Assay [2] deals with T1, Adenosine receptor A1 (Homo sapiens). In words: Agonist activity at human adenosine A1 receptor expressed in CHOk1 cells assessed as induction of ERK1/2 phosphorylation at 10 uM relative to R-PIA. It is filed as functional, cell-based. The method in brief:
as §1

In assay [3] the target is T2, Adenosine receptor A1 (Homo sapiens, UniProt P30542).
T2 sequence (P30542 whole entry): T1 sequence (whole entry)
Briefly: Allosteric modulatory activity at human adenosine A1 receptor expressed in CHOk1 cells assessed as drug level causing half maximal allosteric effect on [125I]-ABA dissociation from receptor-G protein ternary complex by dissociation kinetic binding assay. It is filed as cell-based.

The target of assay [4] is T1, Adenosine receptor A1 (Homo sapiens). Briefly: Agonist activity at human adenosine A1 receptor expressed in CHOk1 cells assessed as potentiation of R-PIA-induced ERK1/2 phosphorylation at 3 uM. It counts as functional, cell-based. The method in brief: as §1
Assay [5] shares this target. In words: Allosteric modulatory activity at human adenosine A1 receptor expressed in CHOk1 cells assessed as [125I]-ABA-receptor-G protein ternary complex remaining after 10 mins of radioligand dissociation at 50 uM by dissociation kinetic binding assay. It counts as cell-based. The method in brief:
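Membranes (10 μg) from CHO-K1 cells stably expressing human A1AR were equilibrated for 90 min at room temperature with 0.5 nM [125I]-ABA in 10 mM HEPES pH 7.2, 0.5 mM MgCl2 and 1 U/mL adenosine deaminase. Modulator (0.1–50 μM final) was added for 30 min. Dissociation was started with 100 μM orthosteric antagonist plus 25 μM GTPγS for 10 min, then samples were filtered and counted. K-score is the % specific binding remaining; EC50 comes from a variable-slope sigmoidal fit.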

Assay [6] concerns the target T2, Adenosine receptor A1. In words: Antagonist activity at human adenosine A1 receptor expressed in CHOk1 cells assessed as inhibition of R-PIA-induced ERK1/2 phosphorylation. It is filed as functional, cell-based. Particulars: read-out: pA2 (converted). The method in brief: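 Human A1AR FlpIn-CHO cells were serum-starved and pretreated for 30 min with 1 U/mL adenosine deaminase. Modulator (0.3, 1, 3, 10 or 30 μM) or none was then added for 30 min at 37 °C. Full R-PIA concentration–response curves followed, with 5 min stimulation. ERK1/2 phosphorylation was measured by AlphaScreen SureFire and normalized to the 6 min 3% FBS response.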

Turning to `CN1CCc2c(sc(N)c2C(=O)NNc2ccccc2)C1`, the result in assay [1], in assay [2] and in assay [4] was inactive. The EC50 – broadly, the concentration that produces a half-maximal response – in assay [3] amounted to 11.5 µM. In addition, the Activity in assay [5] amounted to 83.1%.
Take `CN1CCc2c(sc(N)c2C(=O)NCc2ccccc2)C1`: the result in assay [1], in assay [2] and in assay [4] was inactive. For the same compound, the EC50 in assay [3] amounted to 12 µM. The Activity in assay [5] came to 87.2%.
On to `N#Cc1c(N)sc2c1CCN(Cc1ccccc1)C2`, for which the outcome in assay [1], in assay [2] and in assay [4] was inactive. The EC50 in assay [3] turned out to be 15.2 µM. The Activity in assay [5] was determined as 52%.
Turning to `NC(=O)c1c(N)sc2c1CCN(Cc1ccccc1)C2`, the result in assay [1], in assay [2] and in assay [4] was inactive. Also, in assay [3], the EC50 was more than 20 µM. Moreover, the Activity in assay [5] came to 19.1%.
`Nc1sc2c(c1C(=O)NCc1cccc(Cl)c1)CCN(Cc1ccccc1)C2`: the outcome in assay [1], in assay [2] and in assay [4] was inactive. In assay [3], the EC50 was more than 20 µM. The Activity in assay [5] came out at 36%.
Turning to `CN1CCc2c(sc(N)c2C#N)C1`, the outcome in assay [1], in assay [2] and in assay [4] was inactive. For the same compound, the 50% effective concentration (EC50) in assay [3] was more than 20 µM. For the same compound, the Activity in assay [5] was found to be 14.8%.
With `Nc1sc2c(c1C(=O)NNc1ccccc1)CCN(Cc1ccccc1)C2`, the result in assay [1], in assay [2] and in assay [4] was inactive. For the same compound, in assay [3], the EC50 came to 7.8 µM. Moreover, the Activity in assay [5] is 55.4%.
Consider `CN1CCc2c(sc(N)c2C(N)=O)C1`, for which the outcome in assay [1], in assay [2] and in assay [4] was inactive. Further, in assay [3], the EC50 was more than 20 µM. The Activity in assay [5] came out at 19.8%.
Turning to `CCOC(=O)c1c(N)sc2c1CCNC2`, the outcome in assay [1], in assay [2] and in assay [4] was inactive. The EC50 in assay [3] turned out to be 11.7 µM. For the same compound, the Activity in assay [5] was 58.5%.
On to `CC(C)(C)OC(=O)N1CCc2c(sc(N)c2C(=O)O)C1`, for which the outcome in assay [1], in assay [2] and in assay [4] was inactive. The EC50 in assay [3] worked out at 12.1 µM. Also, the Activity in assay [5] is 66.1%.
In the case of `CCOC(=O)c1c(N)sc2c1CCN(C(=O)OC(C)(C)C)C2`, the result in assay [1], in assay [2] and in assay [4] was inactive. Besides, the concentration giving a half-maximal response (EC50) in assay [3] worked out at 13.2 µM. In addition, in assay [5], the Activity amounted to 32.8%. Moreover, in assay [6], the Kb was 0.832 µM.
`CC(C)(C)OC(=O)N1CCc2c(sc(N)c2C#N)C1`: the outcome in assay [1], in assay [2] and in assay [4] was inactive. Also, the EC50 in assay [3] is more than 20 µM. For the same compound, the Activity in assay [5] amounted to 22.9%.
As to `Nc1sc2c(c1C(=O)NCc1cccc(C(F)(F)F)c1)CCN(Cc1ccccc1)C2`, the outcome in assay [1], in assay [2] and in assay [4] was inactive. In assay [3], the EC50 worked out at 15.5 µM. For the same compound, the Activity in assay [5] was 46.9%.
With `CCOC(=O)c1c(N)sc2c1CCN(Cc1ccccc1)C2` [TINORIDINE], the result in assay [1], in assay [2] and in assay [4] was inactive. In addition, the EC50 in assay [3] is 10.3 µM. Besides, in assay [5], the Activity turned out to be 44.9%.
As for `Nc1sc2c(c1C(=O)NCc1ccccc1)CCN(Cc1ccccc1)C2`, the result in assay [1], in assay [2] and in assay [4] was inactive. Besides, the EC50 in assay [3] came to 13.1 µM. The Activity in assay [5] is 37.6%.
With `CCOC(=O)c1c(N)sc2c1CCN(C(=O)[C@H](Cc1ccccc1)NC(=O)OC(C)(C)C)C2`, the outcome in assay [1], in assay [2] and in assay [4] was inactive. Further, the EC50 in assay [3] came out at 7.2 µM. Further, in assay [5], the Activity amounted to 82.5%. The Kb in assay [6] was 0.372 µM.
For the compound `CCOC(=O)c1c(N)sc2c1CCN(C)C2`, the outcome in assay [1], in assay [2] and in assay [4] was inactive. The EC50 in assay [3] was more than 20 µM. The Activity in assay [5] turned out to be 14.9%.
`CCOC(=O)c1c(N)sc2c1CCN(C(=O)[C@H](CSC(c1ccccc1)(c1ccccc1)c1ccccc1)NC(=O)OC(C)(C)C)C2`: the outcome in assay [1], in assay [2] and in assay [4] was inactive. Further, the EC50 in assay [3] amounted to 7.9 µM. Further, in assay [5], the Activity turned out to be 93.2%.
`CCOC(=O)c1c(N)sc2c1CCN(C(=O)[C@@H](Cc1ccc(Cl)cc1)N(C)C(=O)OC(C)(C)C)C2`: the outcome in assay [1], in assay [2] and in assay [4] was inactive. Also, the 50% effective concentration (EC50) in assay [3] is 9.1 µM. Also, in assay [5], the Activity worked out at 92.9%. The Kb in assay [6] is 1.82 µM.
Consider `NNC(=O)c1c(N)sc2c1CCN(Cc1ccccc1)C2`, for which the result in assay [1], in assay [2] and in assay [4] was inactive. Moreover, the concentration giving a half-maximal response (EC50) in assay [3] came out at 8.9 µM. The Activity in assay [5] was 82.9%.
Consider `Nc1sc2c(c1C(=O)c1ccc(Cl)cc1)CCN(Cc1ccccc1)C2`, for which the result in assay [1] and in assay [4] was Active. Further, the EC50 in assay [3] is more than 20 µM. The Activity in assay [5] came to 32.6%.
As to `CN1CCc2c(sc(N)c2C(=O)NN)C1`, the result in assay [1], in assay [2] and in assay [4] was inactive. The EC50 in assay [3] is 4.4 µM. In addition, the Activity in assay [5] was found to be 85.7%.
With `Nc1sc2c(c1C(=O)O)CCN(Cc1ccccc1)C2`, the outcome in assay [1], in assay [2] and in assay [4] was inactive. The EC50 in assay [3] turned out to be 8 µM. Also, the Activity in assay [5] was 68.3%.
For the compound `CN1CCc2c(sc(N)c2C(=O)O)C1`, the result in assay [1], in assay [2] and in assay [4] was inactive. Also, the EC50 in assay [3] is 11.6 µM. The Activity in assay [5] amounted to 77.1%.
Consider `CN1CCc2c(sc(N)c2C(=O)NCc2cccc(Cl)c2)C1`, for which the result in assay [1], in assay [2] and in assay [4] was inactive. Besides, the EC50 in assay [3] was found to be 13.2 µM. For the same compound, the Activity in assay [5] was determined as 88%.
